Experimental data: ChEMBL document CHEMBL3808283, “Biological Characterization and in Vivo Assessment of the Activity of a New Synthetic Macrocyclic Antifungal Compound” (J Med Chem, 2016)
In brackets after ≈: the same amount, converted by molar mass. Activity calls are given as the source filed them. The calls are words filed in the database; no cut-off is given here.

Legend:
[1] = Antifungal activity against Geotrichum silvicola measured at 24 hrs by broth dilution assay; type: functional
Procedure, shortened: (§1)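 EUCAST broth microdilution, including the update for non-fermenting yeasts (Cryptococcus, Geotrichum), on clinical and reference yeast isolates. Incubated at 37 °C and read at 24, 48 and 72 h. MIC taken as the lowest concentration with no visible growth. For Cryptococcus and Geotrichum, MICs were read only once growth was visible in the control row.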

Candida albicans [2] = experiment: Antifungal activity against Candida albicans isolate DSY448 harboring CDR1 deletion mutant at 10 uM by serial dilution assay; type: functional, organism-based
Procedure, shortened: (§2)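 Spot dilution assay: C. albicans cells 10-fold serially diluted from 2 × 10^7 cells/mL, with 5 µL of each dilution spotted onto YEPD agar plates containing the drug.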

Candida albicans [3] = experiment: Antifungal activity against Candida albicans 15T measured at 24 hrs by broth dilution assay; type: functional; procedure, shortened: as §1
Candida parapsilosis [4] = experiment: Antifungal activity against Candida parapsilosis 81E measured at 24 hrs by broth dilution assay; type: functional; settings: Lodderomyces parapsilosis; procedure, shortened: as §1
Candida albicans [5] = experiment: Upregulation of CDR2 gene expression in Candida albicans SC5314 at 3 uM after 15 mins by microarray method relative to control; type: functional
Procedure, shortened: (§3)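 Log-phase C. albicans SC5314 in liquid YEPD exposed to 3 µM final for 15 or 45 min; untreated controls taken at the same time points. Three biological replicates. RNA extracted by glass-bead/phenol-chloroform method and integrity checked. One-color Cy3-labeled cRNA (600 ng) hybridized 17 h at 65 °C to 8 × 15K arrays. Expression expressed as fold change versus control.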

Pichia kudriavzevii [6] = experiment: Antifungal activity against Candida krusei ATCC 14243 measured at 24 hrs by broth dilution assay; type: functional; settings: ATCC 14243, 24 h; procedure, shortened: as §1
Candida albicans [7] = experiment: Upregulation of orf19.2726 gene expression in Candida albicans SC5314 at 3 uM after 15 mins by microarray method relative to control; type: functional
Procedure, shortened: (§4)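 Log-phase cultures in liquid YEPD were exposed to 3 µM compound (final) for 15 or 45 min, with untreated controls sampled at the same times, in three biological replicates. Total RNA was extracted by glass-bead/phenol-chloroform disruption and integrity-checked. One-color Cy3-labelled cRNA (600 ng) was hybridized for 17 h at 65 °C to 8 × 15K arrays, and fold change was taken versus control.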

Candida parapsilosis [8] = experiment: Antifungal activity against Candida parapsilosis 81E measured at 48 hrs by broth dilution assay; type: functional; settings: Lodderomyces parapsilosis; procedure, shortened: as §1
Candida albicans [9] = experiment: Antifungal activity against fluconazole-susceptible Candida albicans ATCC 90028 in immunocompetent Balb/c mouse candidiasis model assessed as reduction in CFU count in spleen at 20 to 40 mg/kg/day, ip regime measured on day 7 post infection; type: functional, organism-based
Procedure, shortened: (§5)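 Immunocompetent BALB/c mice, 10 per strain group, injected in the lateral tail vein with 7 × 10^4 CFU of C. albicans in 200 µL sterile saline. Compound given ip daily, 100 µL of 0.1 mg/mL in DMSO/PEG 400 2:1; fluconazole control ip at 8 mg/kg/day. On day 7, spleen and kidneys were excised, weighed and homogenized in saline, then plated on YPD agar for 2 days at 30 °C. Read-out CFU/g; Wilcoxon rank-sum test, P<0.05.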

Candida albicans [10] = experiment: Upregulation of IFU5 gene expression in Candida albicans SC5314 at 3 uM after 15 mins by microarray method relative to control; type: functional; procedure, shortened: as §3
Candida albicans [11] = experiment: Antifungal activity against Candida albicans isolate DSY654 harboring CDR1/2 deletion mutant at 10 uM by serial dilution assay; type: functional, organism-based; procedure, shortened: as §2
Candida albicans [12] = experiment: Upregulation of PDR16 gene expression in Candida albicans SC5314 at 3 uM after 45 mins by microarray method relative to control; type: functional; procedure, shortened: as §3
Candida tropicalis = experiment: Ratio of MIC at 24 hrs to MIC at 48 hrs for Candida tropicalis 86E; type: functional
Procedure, shortened: (§6)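 MICs by EUCAST broth microdilution, with the update for non-fermenting yeasts, incubated at 37 °C. Read at 24, 48 and 72 h as the lowest concentration preventing visible growth.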

Candida albicans [13] = experiment: Upregulation of orf19.1887 gene expression in Candida albicans SC5314 at 3 uM after 15 mins by microarray method relative to control; type: functional; procedure, shortened: as §4
Candida albicans [14] = experiment: Antifungal activity against Candida albicans 4T measured at 48 hrs by broth dilution assay; type: functional; procedure, shortened: as §1
Candida albicans [15] = experiment: Upregulation of ERG2 gene expression in Candida albicans SC5314 at 3 uM after 15 mins by microarray method relative to control; type: functional; procedure, shortened: as §3
Candida albicans [16] = experiment: Upregulation of orf19.1438 gene expression in Candida albicans SC5314 at 3 uM after 15 mins by microarray method relative to control; type: functional; procedure, shortened: as §3
Candida albicans [17] = experiment: Upregulation of orf19.2726 gene expression in Candida albicans SC5314 at 3 uM after 45 mins by microarray method relative to control; type: functional; procedure, shortened: as §4
[18] = Antifungal activity against Geotrichum silvicola measured at 48 hrs by broth dilution assay; type: functional; procedure, shortened: as §1
Candida parapsilosis [19] = experiment: Antifungal activity against Candida parapsilosis 64E measured at 48 hrs by broth dilution assay; type: functional; settings: Lodderomyces parapsilosis; procedure, shortened: as §1
Candida albicans [20] = experiment: Fungicidal activity against Candida albicans ATCC 60193 at 5 uM up to 24 hrs by time kill assay relative to control; type: functional
Procedure, shortened: (§7)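 EUCAST broth microdilution at 37 °C. From wells at MIC, 2×, 4× and 8× MIC, 10 µL aliquots were taken, serially 10-fold diluted in saline and plated on Sabouraud dextrose agar. Plates were incubated at 37 °C for 24/48 h, and 48 h for Cryptococcus and Geotrichum. Done in duplicate, detection limit 10 CFU/mL. A drop of at least 3 Log10 CFU/mL from the initial inoculum in 24 h counts as fungicidal; a smaller drop counts as fungistatic.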

Magnusiomyces capitatus = experiment: Antifungal activity against Geotrichum capitatum up to 96 hrs by broth dilution assay; type: functional
Candida albicans [21] = experiment: Antifungal activity against azole-susceptible Candida albicans isolate DSY294 in immunocompetent Balb/c mouse candidiasis model assessed as reduction in CFU count in spleen at 40 mg/kg/day, ip regime measured on day 7 post infection; type: functional, organism-based; procedure, shortened: as §5
Candida albicans [22] = experiment: Upregulation of CDR1 gene expression in Candida albicans SC5314 at 3 uM after 45 mins by microarray method relative to control; type: functional; procedure, shortened: as §3
Pichia kudriavzevii [23] = experiment: Fungicidal activity against Candida krusei ATCC 14243 assessed as reduction in CFU at 80 uM measured at 24 hrs by time kill assay relative to control; type: functional; settings: ATCC 14243, 24 h; procedure, shortened: as §7
Candida albicans [24] = experiment: Antifungal activity against wild type Candida albicans CAF2-1 at 10 uM by serial dilution assay; type: functional, organism-based
Candida parapsilosis [25] = experiment: Antifungal activity against Candida parapsilosis ATCC 34136 measured at 48 hrs by broth dilution assay; type: functional; settings: Lodderomyces parapsilosis, ATCC 34136, 48 h; procedure, shortened: as §1
Candida albicans [26] = experiment: Antifungal activity against Candida albicans 15T measured at 72 hrs by broth dilution assay; type: functional; procedure, shortened: as §1
Pichia kudriavzevii [27] = experiment: Ratio of MIC at 24 hrs to MIC at 48 hrs for Candida krusei 193T; type: functional; procedure, shortened: as §6
Candida albicans [28] = experiment: Antifungal activity against Candida albicans ATCC 60193 measured at 72 hrs by broth dilution assay; type: functional; settings: ATCC 60193, 72 h; procedure, shortened: as §1
Candida albicans [29] = experiment: Upregulation of CDR1 gene expression in Candida albicans SC5314 at 3 uM after 15 mins by microarray method relative to control; type: functional; procedure, shortened: as §3
Candida albicans [30] = experiment: Upregulation of TAC1 gene expression in Candida albicans SC5314 at 3 uM after 15 mins by microarray method relative to control; type: functional; procedure, shortened: as §3

SMILES: C/C=C/CNC(=N)NCCCCCCCCN1CCCCCCCCNC(=N)NC1=O
- Activity [1]: Active
- Activity (Candida albicans [2]): inactive
- MIC (Candida albicans [3]): 5 µM (≈ 2.18 µg/mL)
- MIC (Candida parapsilosis [4]): 20 µM (≈ 8.71 µg/mL)
- fold change (FC) (Candida albicans [5]): 71.84
- MIC (Pichia kudriavzevii [6]): 10 µM (≈ 4.36 µg/mL)
- fold change (FC) (Candida albicans [7]): 5.86
- MIC (Candida parapsilosis [8]): 40 µM (≈ 17.4 µg/mL)
- Activity (Candida albicans [9]): Active
- fold change (FC) (Candida albicans [10]): 1.63
- Activity (Candida albicans [11]): inactive
- fold change (FC) (Candida albicans [12]): 6.89
- Ratio (Candida tropicalis): 2
- fold change (FC) (Candida albicans [13]): 2.19
- MIC (Candida albicans [14]): 5 µM (≈ 2.18 µg/mL)
- fold change (FC) (Candida albicans [15]): 2.61
- fold change (FC) (Candida albicans [16]): 6.13
- fold change (FC) (Candida albicans [17]): 6.56
- MIC [18]: 10 µM (≈ 4.36 µg/mL)
- MIC (Candida parapsilosis [19]): 40 µM (≈ 17.4 µg/mL)
- Activity (Candida albicans [20]): 99.9%
- Activity (Magnusiomyces capitatus): Active
- Activity (Candida albicans [21]): Active
- fold change (FC) (Candida albicans [22]): 3.75
- inhibition at 80 µM (Pichia kudriavzevii [23]): 99.9%
- Activity (Candida albicans [24]): Active
- MIC (Candida parapsilosis [25]): 80 µM (≈ 34.9 µg/mL)
- MIC (Candida albicans [26]): 5 µM (≈ 2.18 µg/mL)
- Ratio (Pichia kudriavzevii [27]): 8
- MIC (Candida albicans [28]): 5 µM (≈ 2.18 µg/mL)
- fold change (FC) (Candida albicans [29]): 3.07
- fold change (FC) (Candida albicans [30]): 2.79
